Five compounds from ChEMBL document CHEMBL2412955, “Synthesis and antibacterial activities of N-substituted-glycinyl 1H-1,2,3-triazolyl oxazolidinones” (2013) can be followed below.

Holding throughout (assay type): functional
For experiment [1], the system named is Staphylococcus aureus. Nature of the experiment: Antibacterial activity against methicillin-resistant Staphylococcus aureus after 18 hrs by NCCLS agar dilution method. The method in brief:
(§1)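 Clinical isolates were tested by agar dilution on Mueller-Hinton agar with drug dilutions from 0.12 to 64 µg/ml. Test compounds were dissolved in 80% DMSO in water. Final inoculum was 10^7 CFU/ml, incubated at 35 °C for 18 h. MIC was the lowest concentration inhibiting visible growth.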

For experiment [2], the system named is Moraxella catarrhalis. Nature of the experiment: Antibacterial activity against Moraxella catarrhalis clinical isolate 255 after 18 hrs by NCCLS agar dilution method. To be noted: clinical isolate 255, 18 h. The method in brief:
(§2)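 NCCLS agar dilution on Mueller-Hinton agar with 5% sheep blood added to support growth. Drug dilutions 0.12–64 µg/ml. Test agents in 80% DMSO in water, linezolid in 40% water in ethanol. Final inoculum 10^7 CFU/ml, 18 h at 35 °C. MIC read as the lowest concentration with no visible growth.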
Background: Agar dilution tests growth on a series of plates holding different concentrations.

Experiment [3] deals with Moraxella catarrhalis. Nature of the experiment: Antibacterial activity against Moraxella catarrhalis clinical isolate 1 after 18 hrs by NCCLS agar dilution method. To be noted: clinical isolate 1, 18 h. A digest of the protocol:
as §2

Experiment [4] relates to Moraxella catarrhalis. Put plainly: Antibacterial activity against Moraxella catarrhalis clinical isolate 3447 after 18 hrs by NCCLS agar dilution method. To be noted: clinical isolate 3447, 18 h. The method in brief:
as §2

Experiment [5] concerns Enterococcus. Put plainly: Antibacterial activity against vancomycin-resistant Enterococcus after 18 hrs by NCCLS agar dilution method. A digest of the protocol:
as §1

Experiment [6] concerns Enterococcus. Put plainly: Antibacterial activity against vancomycin-susceptible Enterococcus after 18 hrs by NCCLS agar dilution method. The method in brief: as §1
Experiment [7] relates to Staphylococcus. Nature of the experiment: Antibacterial activity against methicillin-resistant coagulase-negative Staphylococcus after 18 hrs by NCCLS agar dilution method. A digest of the protocol:
as §1

Experiment [8] has as its system Moraxella catarrhalis. Put plainly: Antibacterial activity against Moraxella catarrhalis clinical isolate 36 after 18 hrs by NCCLS agar dilution method. To be noted: clinical isolate 36, 18 h. The method in brief: as §2
For experiment [9], the system named is Moraxella catarrhalis. Nature of the experiment: Antibacterial activity against Moraxella catarrhalis ATCC 8176 after 18 hrs by NCCLS agar dilution method. To be noted: ATCC 8176, 18 h. The method in brief:
as §2

The next experiment has as its system Escherichia coli. Put plainly: Antibacterial activity against Escherichia coli ATCC 25922 after 18 hrs by NCCLS agar dilution method. To be noted: ATCC 25922, 18 h. The method in brief: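 Agar dilution per NCCLS on Mueller-Hinton agar, drug dilutions 0.12–64 µg/ml. Linezolid dissolved in 40% water in ethanol, vancomycin in water, test agents in 80% DMSO in water. Inoculum 10^7 CFU/ml (final), incubated 35 °C for 18 h. MIC is the lowest concentration preventing visible growth.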

The next experiment has as its system Haemophilus influenzae. Put plainly: Antibacterial activity against Haemophilus influenzae ATCC 49247 after 18 hrs by NCCLS agar dilution method. To be noted: ATCC 49247, 18 h. A digest of the protocol: as §2
Experiment [10] concerns Moraxella catarrhalis. Put plainly: Antibacterial activity against Moraxella catarrhalis clinical isolate 112 after 18 hrs by NCCLS agar dilution method. To be noted: clinical isolate 112, 18 h. The method in brief:
as §2

In experiment [11] the test system is Moraxella catarrhalis. Put plainly: Antibacterial activity against Moraxella catarrhalis clinical isolate 125 after 18 hrs by NCCLS agar dilution method. To be noted: clinical isolate 125, 18 h. A digest of the protocol:
as §2

The test system of experiment [12] is Moraxella catarrhalis. Nature of the experiment: Antibacterial activity against Moraxella catarrhalis clinical isolate 2824 after 18 hrs by NCCLS agar dilution method. To be noted: clinical isolate 2824, 18 h. A digest of the protocol: as §2
Experiment [13] has as its system Staphylococcus aureus. Put plainly: Antibacterial activity against methicillin-susceptible Staphylococcus aureus after 18 hrs by NCCLS agar dilution method. A digest of the protocol: as §1
The test system of experiment [14] is Staphylococcus. Nature of the experiment: Antibacterial activity against methicillin-susceptible coagulase-negative Staphylococcus after 18 hrs by NCCLS agar dilution method. The method in brief:
as §1

In experiment [15] the test system is Moraxella catarrhalis. Nature of the experiment: Antibacterial activity against Moraxella catarrhalis clinical isolate 138 after 18 hrs by NCCLS agar dilution method. To be noted: clinical isolate 138, 18 h. A digest of the protocol: as §2
In experiment [16] the test system is Moraxella catarrhalis. Nature of the experiment: Ratio of linezolid MIC to compound MIC for Moraxella catarrhalis ATCC 8176.
The subject of experiment [17] is Staphylococcus aureus. Nature of the experiment: Ratio of MIC for Staphylococcus aureus ATCC 25923 to MIC for Staphylococcus aureus ATCC 25923 in presence of human plasma. The method in brief:
(§3)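 To gauge plasma protein binding and/or plasma instability, MIC was determined in Mueller-Hinton broth containing 50% human plasma. Linezolid served as a reference agent. Ratio compares this MIC with the MIC obtained without plasma.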

Experiment [18] deals with Staphylococcus aureus. Nature of the experiment: Antibacterial activity against Staphylococcus aureus ATCC 25923 after 18 hrs by NCCLS agar dilution method. To be noted: ATCC 25923, 18 h. The method in brief: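 Plain Mueller-Hinton agar, agar dilution per NCCLS, concentrations 0.12–64 µg/ml. Test agents in 80% DMSO in water, linezolid in 40% water in ethanol, vancomycin in water. Final inoculum 10^7 CFU/ml, 35 °C for 18 h. MIC = lowest concentration inhibiting visible growth.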

A further experiment deals with Streptococcus pneumoniae. Put plainly: Antibacterial activity against penicillin-resistant Streptococcus pneumoniae after 18 hrs by NCCLS agar dilution method. A digest of the protocol:
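Agar dilution was run on Mueller-Hinton agar supplemented with 5% sheep blood, with drug dilutions from 0.12 to 64 µg/ml. Test compounds were dissolved in 80% DMSO in water. Final inoculum was 10^7 CFU/ml, incubated at 35 °C for 18 h. MIC was the lowest concentration preventing visible growth.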

In experiment [19] the test system is Staphylococcus aureus. Put plainly: Antibacterial activity against Staphylococcus aureus ATCC 25923 after 18 hrs by […] in presence of human plasma. To be noted: ATCC 25923, Plasma. A digest of the protocol: as §3

Molecules are shown by their SMILES. ≈ marks a conversion by molar mass, not a printed value. Where only a bound is given, the exact number is not on record here.

In the case of `CC(=O)NC[C@H]1CN(c2ccc(N3CCOCC3)c(F)c2)C(=O)O1` [LINEZOLID], the MIC with Staphylococcus aureus [1] was 0.5 µg/mL (≈ 1.48 µM); against Moraxella catarrhalis [2] it was 8 µg/mL (≈ 23.7 µM); in the experiment on Moraxella catarrhalis [3], 8 µg/mL (≈ 23.7 µM); with Moraxella catarrhalis [4], 8 µg/mL (≈ 23.7 µM); in the experiment with Enterococcus [5] it was 0.5 µg/mL (≈ 1.48 µM); in the experiment on Enterococcus [6], 0.5 µg/mL (≈ 1.48 µM). Also, the MIC against Staphylococcus [7] is 0.5 µg/mL (≈ 1.48 µM); in the experiment on Moraxella catarrhalis [8], 8 µg/mL (≈ 23.7 µM); against Moraxella catarrhalis [9], 8 µg/mL (≈ 23.7 µM); against Escherichia coli it was > 64 µg/mL; against Haemophilus influenzae, 8 µg/mL (≈ 23.7 µM); with Moraxella catarrhalis [10] it was 8 µg/mL (≈ 23.7 µM). In addition, the MIC is 8 µg/mL (≈ 23.7 µM) with Moraxella catarrhalis [11]; 8 µg/mL (≈ 23.7 µM) in the experiment with Moraxella catarrhalis [12]; 0.5 µg/mL (≈ 1.48 µM) in the experiment with Staphylococcus aureus [13]; 0.5 µg/mL (≈ 1.48 µM) with Staphylococcus [14]; 8 µg/mL (≈ 23.7 µM) in the experiment with Moraxella catarrhalis [15].

With `O=C(NCC(=O)N1CCN(c2ccc(N3C[C@H](Cn4ccnn4)OC3=O)cc2F)CC1)c1cc([N+](=O)[O-])cc([N+](=O)[O-])c1`, the MIC in the experiment on Staphylococcus aureus [1] was 0.5 µg/mL (≈ 0.837 µM); with Moraxella catarrhalis [2], 0.25 µg/mL (≈ 0.418 µM); against Moraxella catarrhalis [3] it was 0.25 µg/mL (≈ 0.418 µM); with Moraxella catarrhalis [4] it was 0.25 µg/mL (≈ 0.418 µM); in the experiment with Enterococcus [5] it was 1 µg/mL (≈ 1.67 µM); against Enterococcus [6], 0.5 µg/mL (≈ 0.837 µM). Further, the MIC in the experiment on Staphylococcus [7] was 0.5 µg/mL (≈ 0.837 µM); against Moraxella catarrhalis [8], 0.25 µg/mL (≈ 0.418 µM); against Moraxella catarrhalis [9] it was 0.5 µg/mL (≈ 0.837 µM); against Escherichia coli it was > 64 µg/mL; in the experiment with Haemophilus influenzae, 16 µg/mL (≈ 26.8 µM); against Staphylococcus aureus [18], 1 µg/mL (≈ 1.67 µM). The MIC in the experiment on Moraxella catarrhalis [10] was 0.25 µg/mL (≈ 0.418 µM); in the experiment on Moraxella catarrhalis [11], 0.25 µg/mL (≈ 0.418 µM); in the experiment on Moraxella catarrhalis [12] it was 0.25 µg/mL (≈ 0.418 µM); in the experiment on Staphylococcus aureus [13], 0.5 µg/mL (≈ 0.837 µM); in the experiment on Staphylococcus [14], 0.5 µg/mL (≈ 0.837 µM); against Streptococcus pneumoniae, 0.25 µg/mL (≈ 0.418 µM). The values for the MIC with Staphylococcus aureus [19] and against Moraxella catarrhalis [15] were 16 µg/mL and 0.25 µg/mL (≈ 0.418 µM), respectively. Further, the Ratio in the experiment on Moraxella catarrhalis [16] and with Staphylococcus aureus [17] was 16 in each case.

With `Cc1cn(C[C@H]2CN(c3ccc(N4CCN(C(=O)CNC(=O)c5cccnc5)CC4)c(F)c3)C(=O)O2)nn1`, the MIC was 1 µg/mL (≈ 1.91 µM) in the experiment on Staphylococcus aureus [1]; 4 µg/mL (≈ 7.65 µM) against Moraxella catarrhalis [2]; > 4 µg/mL against Moraxella catarrhalis [3]; 8 µg/mL (≈ 15.3 µM) in the experiment on Moraxella catarrhalis [4]; 1 µg/mL (≈ 1.91 µM) in the experiment with Enterococcus [5]; 1 µg/mL (≈ 1.91 µM) against Enterococcus [6]. Moreover, the MIC against Staphylococcus [7] is 1 µg/mL (≈ 1.91 µM); against Moraxella catarrhalis [8], > 4 µg/mL; against Moraxella catarrhalis [9], 8 µg/mL (≈ 15.3 µM); against Escherichia coli it was > 64 µg/mL; against Haemophilus influenzae, 8 µg/mL (≈ 15.3 µM); against Staphylococcus aureus [18], 2 µg/mL (≈ 3.83 µM). The MIC in the experiment with Moraxella catarrhalis [10] was found to be 4 µg/mL (≈ 7.65 µM); in the experiment on Moraxella catarrhalis [11] it was 4 µg/mL (≈ 7.65 µM); in the experiment on Moraxella catarrhalis [12], 8 µg/mL (≈ 15.3 µM); against Staphylococcus aureus [13], 1 µg/mL (≈ 1.91 µM); against Staphylococcus [14] it was 1 µg/mL (≈ 1.91 µM); in the experiment on Streptococcus pneumoniae, 0.25 µg/mL (≈ 0.478 µM). In addition, the MIC with Staphylococcus aureus [19] came out at 4 µg/mL; with Moraxella catarrhalis [15], 4 µg/mL (≈ 7.65 µM).

Take `CC(C)(C)OC(=O)NCC(=O)N1CCN(c2ccc(N3C[C@H](Cn4ccnn4)OC3=O)cc2F)CC1`: the MIC against Staphylococcus aureus [1] was 2 µg/mL (≈ 3.97 µM); in the experiment on Enterococcus [5] it was 2 µg/mL (≈ 3.97 µM); against Enterococcus [6], 2 µg/mL (≈ 3.97 µM); against Staphylococcus [7], 2 µg/mL (≈ 3.97 µM); against Moraxella catarrhalis [9], 32 µg/mL (≈ 63.6 µM); in the experiment with Escherichia coli, > 64 µg/mL. The MIC was > 64 µg/mL in the experiment with Haemophilus influenzae; 4 µg/mL (≈ 7.94 µM) in the experiment with Staphylococcus aureus [18]; 2 µg/mL (≈ 3.97 µM) against Staphylococcus aureus [13]; 2 µg/mL (≈ 3.97 µM) in the experiment on Staphylococcus [14]; 2 µg/mL (≈ 3.97 µM) in the experiment on Streptococcus pneumoniae; 8 µg/mL in the experiment on Staphylococcus aureus [19].

On to `Cc1cn(C[C@H]2CN(c3ccc(N4CCN(C(=O)CNC(=O)c5ccco5)CC4)c(F)c3)C(=O)O2)nn1`, for which the MIC was 2 µg/mL (≈ 3.91 µM) against Staphylococcus aureus [1]; > 8 µg/mL with Moraxella catarrhalis [2]; > 8 µg/mL with Moraxella catarrhalis [3]; > 8 µg/mL in the experiment on Moraxella catarrhalis [4]; 2 µg/mL (≈ 3.91 µM) against Enterococcus [5]; 2 µg/mL (≈ 3.91 µM) in the experiment on Enterococcus [6]. In addition, the MIC against Staphylococcus [7] was 2 µg/mL (≈ 3.91 µM); against Moraxella catarrhalis [8] it was > 8 µg/mL; with Moraxella catarrhalis [9], 8 µg/mL (≈ 15.6 µM); against Escherichia coli it was > 64 µg/mL; against Haemophilus influenzae, 4 µg/mL (≈ 7.82 µM); in the experiment with Staphylococcus aureus [18], 2 µg/mL (≈ 3.91 µM). The MIC is > 8 µg/mL against Moraxella catarrhalis [10]; > 8 µg/mL in the experiment on Moraxella catarrhalis [11]; > 8 µg/mL in the experiment on Moraxella catarrhalis [12]; 2 µg/mL (≈ 3.91 µM) against Staphylococcus aureus [13]; 2 µg/mL (≈ 3.91 µM) with Staphylococcus [14]; 0.5 µg/mL (≈ 0.977 µM) in the experiment on Streptococcus pneumoniae. Further, the MIC in the experiment with Staphylococcus aureus [19] is 4 µg/mL; against Moraxella catarrhalis [15], > 8 µg/mL.
